Assay results: ChEMBL document CHEMBL1135752, “Pyrazolopyrimidine-2,4-dione sulfonamides: novel and selective calcitonin inducers” (J Med Chem, 2002)

Columns and labels:
[1] = Increased transcription of human calcitonin luciferase reporter gene at 30 uM; format: functional
How it was run: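 Luciferase reporter gene under control of the human calcitonin gene/promoter, used to measure transcription activation. Compound tested at 30 µM. Read-out is the transcription activation ratio: luciferase activity with compound divided by luciferase activity in untreated control.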

[2] = Ability to increase Human calcitonin secretion; format: functional
How it was run: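 Calcitonin secretion assay with radioimmunoassay read-out, measuring the rise in cellular levels and secretion of human CT. Compound tested at 30 µM. Value is the ratio of secretion with compound to secretion in untreated control; average precision error reported as 10-33%.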

[3] = molecular target: T1, Phosphodiesterase 4 (Homo sapiens, UniProt P27815+Q08499+Q07343+Q08493); assay: Percent Rolipram activity of a standard U937 cell phosphodiesterase 4 (PDE4) enzyme assay at 30 uM of compound; format: cell-based; conditions: U-937
How it was run: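 U937 cell PDE4 enzyme assay with compound at 30 µM. Activity is scaled and reported as percent of rolipram activity.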

[4] = molecular target: T1, Phosphodiesterase 4; assay: Inhibition of phosphodiesterase 4 (PDE4); format: protein assay

| SMILES | CT-luci TAR [1] [T/C] | CTS increase [2] | Activity [3] [%] | IC50 [4] [µM] |
| --- | --- | --- | --- | --- |
| CCCCn1c(=O)c2cn(S(=O)(=O)c3ccc(C(C)(C)C)cc3)nc2n(CCCC)c1=O | 2.6 | 2.9 | 57 | – |
| CCCCn1c(=O)c2cn(S(C)(=O)=O)nc2n(CCCC)c1=O | 1.8 | 3.9 | 93 | – |
| CCCCn1c(=O)c2nn(S(=O)(=O)c3cccc4cccnc34)cc2n(CCCC)c1=O | 2.2 | 3.8 | 59 | – |
| CCCCn1c(=O)c2nn(S(=O)(=O)Cc3ccccc3)cc2n(CCCC)c1=O | 1.5 | 2.6 | 65 | – |
| CCCCn1c(=O)c2nn(S(=O)(=O)c3ccc4ccccc4c3)cc2n(CCCC)c1=O | 1.8 | 4.9 | 66 | – |
| CCCCn1c(=O)c2nn(S(=O)(=O)CCCCl)cc2n(CCCC)c1=O | 1.3 | 4.4 | 69 | 4.9 |
| CCCCn1c(=O)c2nn(S(=O)(=O)c3cccc(C(F)(F)F)c3)cc2n(CCCC)c1=O | 1.8 | 3.8 | 32 | – |
| CCCCn1c(=O)c2cn(S(=O)(=O)c3cc(Cl)c(Cl)s3)nc2n(CCCC)c1=O | 3.2 | 3 | 16 | – |
| CCCCn1c(=O)c2cn(S(=O)(=O)c3cccc4cccnc34)nc2n(CCCC)c1=O | 2.9 | 4.8 | 96 | – |
| CCCCn1c(=O)c2cn(S(=O)(=O)c3ccccc3C#N)nc2n(CCCC)c1=O | 3.6 | 3.4 | 32 | – |
| CCCCn1c(=O)c2nn(S(C)(=O)=O)cc2n(CCCC)c1=O | 2.1 | 0.9 | 60 | – |
| CCCCn1c(=O)c2cn(S(=O)(=O)CCCCl)nc2n(CCCC)c1=O | 1.9 | 2.7 | 66 | 4.9 |
| CCCCn1c(=O)c2cn(S(=O)(=O)Cc3ccccc3)nc2n(CCCC)c1=O | 2 | 3.4 | 52 | – |
| CCCCn1c(=O)c2c(ncn2CC(C)=O)n(CCCC)c1=O | 2.1 | 3.5 | 100 | – |
| CCCCn1c(=O)c2nn(S(=O)(=O)c3cc(Cl)c(Cl)s3)cc2n(CCCC)c1=O | 1.7 | 3.4 | 59 | – |
| CCCCn1c(=O)c2nn(S(=O)(=O)c3ccc(C(C)(C)C)cc3)cc2n(CCCC)c1=O | 2.3 | 4.5 | 37 | – |
